Measurements taken from ChEMBL document CHEMBL2203116, “Synthesis and evaluation of novel carbon-11 labeled oxopurine analogues for positron emission tomography imaging of translocator protein (18 kDa) in peripheral organs” (J Med Chem, 2011).

Columns and labels:
Translocator protein = Translocator protein (Rattus norvegicus, UniProt P16257); experiment: Displacement of [11C]-PK-11195 from TPSO in Sprague-Dawley rat brain homogenate after 30 mins by gamma counting; type: tissue-based
[1] = Lipophilicity, log D of the compound in octanol-phosphate buffer at pH 7.4 by shake flask method; type: physicochemical
Summary of the method: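 Radioligand (~200000 cpm) shaken with n-octanol (3.0 g) and 0.1 M sodium phosphate buffer pH 7.4 (3.0 g). Vortexed 3 min at room temperature, centrifuged 3500 rpm for 5 min. Phases weighed and counted; organic layer repartitioned until consistent. LogD = log of the cpm/g octanol to cpm/g buffer ratio. Triplicate.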

Kidney [2] = experiment: Drug uptake in iv dosed Sprague-Dawley rat kidney upto 30 mins by PET scanning; type: ADME, organism-based; details: in vivo, 0.5 h
Summary of the method: (§1)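 Comparator radioligand 15–20 MBq/200 μL (0.15–0.18 nmol) injected iv into isoflurane-anesthetized male Sprague-Dawley rats. ROI time–activity curves for lung, heart, kidney, liver and cardiac blood pool. Uptake as decay-corrected SUV normalized to injected activity and body weight. n = 4, mean ± SD.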

Liver = experiment: Drug uptake in iv dosed Sprague-Dawley rat liver upto 30 mins by PET scanning; type: ADME, organism-based; details: in vivo, 0.5 h; summary of the method: as §1
Blood = experiment: Drug uptake in iv dosed Sprague-Dawley rat cardiac blood pool up to 30 mins by PET scanning; type: ADME, organism-based; details: in vivo, 0.5 h; summary of the method: as §1
Lung [3] = experiment: Drug uptake in iv dosed Sprague-Dawley rat lung after 1 min by PET scanning; type: ADME, organism-based; details: in vivo; summary of the method: as §1
Lung [4] = experiment: Drug uptake in iv dosed Sprague-Dawley rat lung after 27.5 mins by PET scanning; type: ADME, organism-based; details: in vivo; summary of the method: as §1
Heart [5] = experiment: Drug uptake in iv dosed Sprague-Dawley rat heart after 10 mins by PET scanning; type: ADME, organism-based; details: in vivo; summary of the method: as §1
Kidney [6] = experiment: Drug uptake in iv dosed Sprague-Dawley rat kidney after 10 mins by PET scanning; type: ADME, organism-based; details: in vivo; summary of the method: as §1
Heart [7] = experiment: Drug uptake in iv dosed Sprague-Dawley rat heart upto 30 mins by PET scanning; type: ADME, organism-based; details: in vivo, 0.5 h; summary of the method: as §1

Translocator protein, sequence (P16257 whole entry, looked up): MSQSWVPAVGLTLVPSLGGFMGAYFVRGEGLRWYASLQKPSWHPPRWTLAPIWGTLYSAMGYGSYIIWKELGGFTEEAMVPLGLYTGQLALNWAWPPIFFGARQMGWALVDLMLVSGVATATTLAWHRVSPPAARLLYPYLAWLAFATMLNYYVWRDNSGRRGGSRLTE

Ki (Translocator protein) [nM] | logD [1] | Drug uptake (Kidney [2]) | Drug uptake (Liver) | Drug uptake (Blood) | SUV (Lung [3]) | SUV (Lung [4]) | SUV (Heart [5]) | SUV (Kidney [6]) | Drug uptake (Heart [7]) | Compound
5.1 | 2.03 | – | – | – | – | – | – | – | – | CCN(Cc1ccncc1)C(=O)Cn1c(=O)n(C)c2cnc(-c3ccccc3)nc21
13.2 | 2.17 | – | – | – | – | – | – | – | – | CCN(Cc1cccnc1)C(=O)Cn1c(=O)n(C)c2cnc(-c3ccccc3)nc21
– | – | Active | Active | Active | 7.6 | 2.3 | 4.2 | 2.8 | Active | CCN(Cc1ccccc1)C(=O)Cn1c(=O)n([11CH3])c2cnc(-c3ccccc3)nc21
0.6 | 3.48 | – | – | – | – | – | – | – | – | CCN(Cc1ccccc1)C(=O)Cn1c(=O)n(C)c2cnc(-c3ccccc3)nc21
